Screening data as filed in PubChem BioAssay.
NPY-Y2 PAM-ag: human NPY-Y2 potentiation or agonism, primary screen. P49146. cells expressing NPY-Y2, potentiator/agonist read-out. activation, % at 3.6 µM. 220,000 compounds, 0.45% hits; in the data active means activation above about 27%;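 further: cells stimulated with NPY near EC25 plus isoproterenol at EC100; 0% = vehicle plus submaximal agonist and 100% = vehicle plus saturating agonist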
Target sequence (P49146 whole entry, looked up): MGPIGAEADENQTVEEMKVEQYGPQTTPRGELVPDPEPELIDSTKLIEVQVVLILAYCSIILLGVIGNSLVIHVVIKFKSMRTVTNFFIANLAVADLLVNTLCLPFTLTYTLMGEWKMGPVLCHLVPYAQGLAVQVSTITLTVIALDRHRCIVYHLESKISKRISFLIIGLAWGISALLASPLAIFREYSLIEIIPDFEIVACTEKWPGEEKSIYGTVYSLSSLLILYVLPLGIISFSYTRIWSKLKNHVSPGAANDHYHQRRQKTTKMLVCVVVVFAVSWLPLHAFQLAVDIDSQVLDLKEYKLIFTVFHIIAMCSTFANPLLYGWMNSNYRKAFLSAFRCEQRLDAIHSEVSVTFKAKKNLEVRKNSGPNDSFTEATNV
NPY1 pot ag: potentiates or activates human NPY-Y1 receptor | P25929 | activation, % at 3.6 µM | NPY-Y1 expressing cells, potentiator/agonist activation | AID 1304 | 220,000 compounds, 0.37% hits; in the data active means activation above about 33%, passing the limit was not always enough;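 further: cells stimulated with NPY at EC10 then isoproterenol at EC100; 0% = low agonist plus stimulus and 100% = saturating agonist plus stimulus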
NPY-Y1 antag: antagonists of human neuropeptide Y receptor Y1 | P25929 | inhibition, % at 3.6 µM | 200,000 compounds, 1% hits | AID 1040 | HEK293-CNG Y1 cells, membrane potential fluorescence; NPY at EC95, then isoproterenol;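 active means inhibition above the campaign mean inhibition of all tested compounds plus 3 SD, cut at about 20% in these data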;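 further: 0% = DMSO wells given NPY plus isoproterenol and 100% = isoproterenol alone without NPY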
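Benchmarks – high control isoproterenol alone, low control NPY with isoproterenol · Material – HEK293 Y1/CNG channel cell line · Times – dye 3 h, compound 60 min room temperature, stimulation 45 min · Probe or stimulus – NPY (25 nM), isoproterenol (1 µM), Ro 20-1724 (25 µM) · Evaluation – % inhibition of NPY effect · Signal – fluorescence, membrane potential probe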
Mdm2 ligase inh: blocks human Mdm2 ubiquitin ligase activity | Q00987 | cell-based MDM2 ubiquitination luciferase reporter, 2 h; 0 = plate control, 100 = twice control, blank-subtracted | signal enhancement, % at 5 µM | 210,000 compounds, 0.11% hits;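 active means signal enhancement of 30% or more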;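 further: luminescence tracks abundance of the self-degrading MDM2-luciferase fusion protein; higher signal means inhibition of MDM2 E3 ligase activity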
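Assay system: stable mammalian line carrying autodegrading MDM2–luciferase fusion reporter; Input: 2000 cells in each well; Compound dosing: single-point 5 µM; Schedule: 2 h compound exposure at 37 °C; Signal: SteadyLite luciferase luminescence after 15 min room-temperature reagent incubation; Evaluation: % luminescence enhancement versus blank-corrected plate control mean; Benchmarks: plate controls and plate blanks.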
NPY-Y2 antag: antagonists of human neuropeptide Y receptor Y2; NPY-Y2 expressing cells, antagonist mode; inhibition, % at 2.7 µM; 140,000 compounds, 0.99% hits; AID 793; in the data active means inhibition above about 17%;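 further: 0% = vehicle with agonist challenge and 100% = reference antagonist with challenge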
Measles CPE: protection of cells from measles virus; AID 841; protection (pct of control), % at 4 µM; Measles virus-infected cells, CPE protection, absorbance; 140,000 compounds, 1.5% hits; in the data active means protection mostly above about 24%, no sharp cut-off; inactive means mostly below about 26%
NPY1 antag ctr: counter-screen for NPY-Y2 antagonists: human NPY-Y1 antagonism. shares compounds with NPY-Y2 antag. cell-based NPY-Y1 antagonism counterscreen. inhibition, % at 3.6 µM. 710 compounds, 19% hits; in the data active means inhibition above about 20%;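 further: cells challenged with NPY then isoproterenol with cAMP sensed through a CNG channel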
NPY2 antag conf: human NPY-Y2 antagonism, confirmation; HEK293 NPY-Y2 CNG channel, membrane potential fluorescence; inhibition, % at 2.8 µM; shares compounds with NPY-Y2 antag; 710 compounds, 32% hits;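 active means mean inhibition of triplicate wells above the hit cutoff set in the primary screen, cut at about 17% in these data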;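 further: 0% = DMSO with NPY challenge and 100% = BIIE0246 high control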
An asterisk follows results filed as active; x = no result shown. In the library only some 2.8% were active in any assay of this set; here they are far more common.

SMILES	NPY-Y2 PAM-ag	NPY1 pot ag	NPY-Y1 antag	Mdm2 ligase inh	NPY-Y2 antag	Measles CPE	NPY1 antag ctr	NPY2 antag conf
CC(=O)C1=C(C)N2CCN=C2S1	-28	0	x	-8	x	x	x	x
O=c1c2ccccc2cnn1Cc1n[nH]c(=S)n1-c1ccc(Cl)cc1	5	9	-7	x	28*	1	-1	0
CCN(CC)CC(O)COc1ccccc1C(=O)CCc1ccccc1 (stereo unspecified)	39*	51*	3	x	8	x	x	x
CN(C)/C=C(\C(=O)c1ccccc1)c1nnnn1-c1ccccc1	-2	-10	x	-14	x	x	x	x
COc1ccccc1Nc1nc(N)nc(CSC(=S)N2CCCCC2)n1	-36	-16	x	x	x	x	x	x
CNCc1ccccc1Sc1ccc(OC)c(OC)c1	-22	-21	9	0	8	40*	x	x
CC(C)c1ccc2oc(-c3ccc(NC(=O)c4ncn[nH]4)cc3)nc2c1	-4	16	-3	-22	-1	16	x	x
COCCNS(=O)(=O)c1ccc(OCC(=O)OC)c(Cl)c1	1	-6	2	-9	2	9	x	x
CCN1C(=O)[C@H]2[C@H]3[C@H](O)[C@H](O)C/C(=N\OC[C@@H](C)[C@H](OCc4ccccc4)C(C)C)[C@@H]3CC[C@H]2C1=O	17	0	-8	x	-1	11	x	x
CCCCn1c(=N)n(CCOc2ccc(C)cc2)c2ccccc21	1	-25	19	-14	20*	6	9	16
CCOC(=O)c1cn(-c2c(C)n(C)n(-c3ccccc3)c2=O)c2c(F)c(F)c(F)cc2c1=O	-3	-1	x	-101	x	x	x	x
COc1ccc(CCNC(=O)COc2ccc(-c3ccc(C)cc3)cc2)cc1OC	-10	-23	16	-11	5	9	x	x
Cc1ccc(-c2csc(Nc3ccc(C(=O)O)cc3)[n+]2Cc2ccccc2)cc1	12	8	-4	-2	x	x	x	x
COc1cc2c(cc1NC(=O)CSc1nnc(Cc3cccs3)n1Cc1ccco1)oc1ccccc12	6	-23	-4	-1	0	10	x	x
O=C(c1ccc(S(=O)(=O)Nc2ccc(F)cc2)cc1)N1CCN(c2ccccn2)CC1	8	-3	-5	-6	x	x	x	x
CNc1ccc(Br)cc(C(=O)/C=C/c2ccc3c(c2)OCO3)c1=O	3	5	3	-4	2	54*	x	x
COc1ccc(CN2CCN(C(C)C)C(CCO)C2)cc1Cn1cccn1 (stereo unspecified)	6	-6	-2	-18	x	x	x	x
Cc1cccc(CSCCNC(=O)COc2ccc(Cl)cc2)c1	-18	-51	12	-5	22*	10	13	17*
O=C1c2ccccc2-c2nccnc21	1	11	0	-11	-1	1	x	x
Clc1ccc(C2=Nn3c(nnc3-c3n[nH]c4c3CCC4)SC2)cc1Cl	-30	-15	14	-8	67*	4	11	18*
CCOC(=O)c1ccccc1NC(=O)CSc1nnc(COc2ccccc2C)n1C	-17	-17	14	-14	19*	5	17	11
O=C(Nc1ccccc1C(=O)NCc1ccco1)c1ccccc1	-16	-10	2	-3	1	13	x	x
O=[N+]([O-])c1ccccc1S(=O)(=O)n1nnc2ccccc21	10	-9	-2	-16	2	27	x	x
COc1ccccc1C(c1nnnn1CCc1ccccc1)N1CCCCCC1 (stereo unspecified)	1	7	15	8	26*	5	6	4
CC(C)C(=O)Nc1ccc(C(=O)N2CCCCCC2)cc1	6	14	2	-8	1	39*	x	x
SMILES	NPY-Y2 PAM-ag	NPY1 pot ag	NPY-Y1 antag	Mdm2 ligase inh	NPY-Y2 antag	Measles CPE	NPY1 antag ctr	NPY2 antag conf
Cc1ccc(N2C(=O)c3ccccc3C2C(=O)c2cc(C)ccc2O)cc1 (stereo unspecified)	18	9	-2	1	27*	10	35*	38*
CCCCCCC(=O)Oc1ccc(N2C(=O)CCC2=O)cc1	-13	2	2	19	x	x	x	x
Cn1c(=O)c2cc3ccccc3nc2n(C)c1=O	-23	2	x	-7	x	x	x	x
CCOC(=O)c1sc(NC(=O)CSc2nnc(C)s2)c(C(=O)OCC)c1C	-1	1	3	-20	2	3	x	x
CC(C)c1ccc(/C=C/C(=O)N2CCc3ccccc3C2)cc1	-8	-8	3	-24	18*	21	29*	25*
CCOC(=O)CSc1nc2c(sc3ccccc32)c(=O)n1CCCN1CCOCC1	-5	-20	14	-11	19*	11	21*	15
Cc1cc(Oc2ccccc2)nc(NCc2ccccc2)n1	-23	-22	12	-13	20*	2	11	4
Cc1cc(/C=C2\Sc3ccccc3N2C)cc(C)[n+]1CC1CCCO1 (stereo unspecified)	3	8	-3	-46	x	x	x	x
NC(=O)Nc1ccccc1C(=O)N1CCC(O)(c2ccc(Cl)cc2)CC1	-3	-16	-5	-8	3	6	x	x
Cc1ccc(CNc2nc(C)nc3sc4c(c23)CCC4)cc1	-32	-34	14	-13	20*	4	27*	20*
COc1ccc(OC)c(-n2c(-c3cc(-c4ccccc4)n[nH]3)n[nH]c2=S)c1	-10	-16	9	7	2	3	x	x
COc1ccc(CCNC(=O)c2sc3ccccc3c2Cl)cc1OC	-16	-10	11	-11	26*	6	11	11
CC(=O)c1cccc(NC(=O)/C(=C\c2ccco2)NC(=O)c2cccs2)c1	-9	0	5	-16	0	14	x	x
COc1ccccc1NC(=O)c1ccc(-c2ccc(Br)cc2)o1	-43	-86	19	-17	21*	5	21*	43*
CCOc1ccc(C(=O)NCCc2ccc3c(c2)OCCO3)cc1	-11	-17	3	-10	x	x	x	x
CCOC(=O)Cn1nc(-c2ccccc2)c2cnc3ccc(C)cc3c21	7	-35	3	x	24*	24	24*	19*
Cc1cccc(-c2nnc3sc(-c4ccccc4C)nn23)c1	-9	-40	7	-1	19*	6	7	13
Cc1ccc(OCC(=O)NC(=S)Nc2cccc(NC(=O)c3ccccc3)c2)cc1	-6	4	2	-7	37*	2	14	17
CCCCCCCCCS(=O)(=O)N/N=C/c1cccc([N+](=O)[O-])c1	-13	-24	8	-8	24*	14	17	21*
O=C(CN1CCCC1)N1CCCc2c1c(=O)oc1ccc(OCc3ccccc3)cc21	-11	-39	17	-16	19*	9	23*	28*
